Measured values taken from ChEMBL document CHEMBL1123647, “(+)-cis-8-Hydroxy-1-methyl-2-(di-n-propylamino)tetralin: a potent and highly stereoselective 5-hydroxytryptamine receptor agonist” (1987).

Legend:
Assay type in all cases: functional
Conditions in all cases: sc
Rattus norvegicus [1] = assay: Effective dose required for half maximal decrease of 5-HTP formation after subcutaneous administration of compound in hemispheres (cortex) for rat brain
Outline: (§1)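 Reserpinized rats (reserpine 5 mg/kg ip, in glucose solution with a little acetic acid). Compounds were dissolved in saline, pH near neutral, and given sc. Brain 5-HTP was measured by HPLC with electrochemical detection. ED50 is the dose giving a half-maximal decrease of 5-HTP formation in that brain part, from a dose-response curve of five to six dose levels, n = 3-4.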

Rattus norvegicus [2] = assay: Effective dose required for half maximal decrease of 5-HTP formation after subcutaneous administration of compound in limbic tissue of rat brain; outline: as §1
Rattus norvegicus [3] = assay: Effective dose required for half maximal decrease of 5-HTP formation after subcutaneous administration of compound in striatum tissue of rat brain; outline: as §1
Rattus norvegicus [4] = assay: Effective dose required for half maximal decrease of DOPA accumulation after subcutaneous administration in limbic tissue of rat brain
Outline: (§2)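 Reserpinized rats (reserpine 5 mg/kg ip) received compound in saline sc. Brain DOPA was measured by HPLC with electrochemical detection. ED50 is the dose giving a half-maximal decrease of DOPA formation, from a dose-response curve of three to five dose levels, n = 3. Maximal reduction was taken as 65% of control for limbic tissue and 80% for striatum.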

Rattus norvegicus [5] = assay: Effective dose required for half maximal decrease of DOPA accumulation after subcutaneous administration in striatum tissue of rat brain; outline: as §2

Compound	ED50 (Rattus norvegicus [1]) [µmol/kg]	ED50 (Rattus norvegicus [2]) [µmol/kg]	ED50 (Rattus norvegicus [3]) [µmol/kg]	ED50 (Rattus norvegicus [4]) [µmol/kg]	ED50 (Rattus norvegicus [5]) [µmol/kg]
CCCN(CCC)[C@@H]1CCc2cccc(OC)c2[C@@H]1C	0.77	0.53	0.6	1.71	1.88
CCCN(CCC)[C@@H]1CCc2cccc(OC)c2[C@H]1C	> 50	> 50	> 50	> 50	> 50
CCCN(CCC)[C@@H]1CCc2cccc(O)c2C1	0.077	0.061	0.065	> 45	> 45
CCCN(CCC)[C@@H]1CCc2cccc(O)c2[C@H]1C	> 50	> 50	> 50	> 50	> 50
CCCN(CCC)[C@@H]1CCc2cccc(O)c2[C@@H]1C.Cl	–	–	–	> 50	> 50
